# Hits are enriched below; roughly 9.6% of the tested compounds scored in any of these assays.
# bCat KO growth: beta-catenin-lacking colon tumor cell growth suppression; HCT116 beta-catenin knockout viability, CellTiter-Glo, 60 h; active compounds read low; viability, % at 10 µM; 140,000 tested, 1.5% active;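 active means viability at or under a set limit, the compound median less 4 SD, cut at about 6% in these data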;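 further: 0% = Hyamine 1622 control at 20 µM and 100% = untreated cell control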
# PMI act: increases human mannose-6-phosphate isomerase activity; purified human PMI, coupled resazurin fluorescence, 20 min; active compounds read high; 1 = vehicle control, 0 substrate-free wells; P34949; 190,000 tested, 0.005% active; activation factor at 20 µM; AID 1214;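 active means activation factor of 2 or more at 20 µM, relative to plate controls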
# Target sequence (P34949 whole entry, looked up): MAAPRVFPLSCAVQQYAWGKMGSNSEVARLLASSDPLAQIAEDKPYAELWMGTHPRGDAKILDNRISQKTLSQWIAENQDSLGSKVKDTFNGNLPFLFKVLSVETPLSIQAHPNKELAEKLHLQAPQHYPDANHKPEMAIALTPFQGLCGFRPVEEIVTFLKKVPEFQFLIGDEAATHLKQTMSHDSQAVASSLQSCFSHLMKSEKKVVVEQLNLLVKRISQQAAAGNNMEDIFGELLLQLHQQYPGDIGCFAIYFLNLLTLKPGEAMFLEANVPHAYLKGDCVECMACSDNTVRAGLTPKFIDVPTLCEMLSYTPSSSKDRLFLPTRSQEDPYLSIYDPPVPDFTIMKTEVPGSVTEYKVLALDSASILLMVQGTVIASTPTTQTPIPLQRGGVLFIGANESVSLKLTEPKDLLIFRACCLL
# PMI act satM6P: PMI (human) activation, high substrate | 190,000 tested, 0.34% active | P34949 | activation factor at 20 µM | coupled PMI enzyme assay, resazurin fluorescence, 20 min; active compounds read high; 1 = untreated enzyme, 0 = substrate-free blank;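 active means activation factor of 2 or more at 20 µM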
#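 Material: human phosphomannose isomerase with PGI, G6PDH, diaphorase coupling enzymes. Quantity: 15 ng/mL PMI. Medium: HEPES pH 7.4 buffer with MgCl2 and Tween-20. Reagent: Near-saturating mannose-6-phosphate, 1.0 mM. Compound: 20 µM single dose. Times: enzyme reaction with compound 20 min at room temperature. Detection: resorufin fluorescence at Ex 544/Em 590 nm.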
# L major viab: reduces viability of Leishmania major promastigotes | resazurin fluorescence viability | inhibition, % at 10 µM | 200,000 tested, 9% active; in the data active means inhibition above about 50%;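 further: promastigotes grown with compound for 44 hours at 28 °C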
# HCT116 PTEN-null: growth suppressors of cells with PTEN tumor suppressor deletion | HCT116 PTEN-null viability, CellTiter-Glo, 60 h; active compounds read low | 140,000 tested, 1.2% active | AID 827 | viability, % at 10 µM;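 active means viability at or below a set limit, 4 SD under the median of all tested compounds, cut at about 3.7% in these data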;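 further: PTEN knockout HCT116 line with beta catenin targeted HCT116 as companion control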
# * = called active by the depositor; . = no result shown.
SMILES,bCat KO growth,PMI act,PMI act satM6P,L major viab,HCT116 PTEN-null
CC1CCN(CCOCCOc2ccc(Cl)cc2Br)CC1,16.6,1.1,1.1,100.5*,14.2
Cc1cc(C)cc(OCc2nnc(SCC(=O)N3CCN(c4ccccc4)CC3)o2)c1,88.3,1,1,-2.7,100.6
CCn1c2ccccc2c2nc3cc(OC)c(OC)cc3nc21,37.1,0.7,0.6,73.3*,38.8
COc1ccccc1NC(=O)N(Cc1ccccc1)C1=NCC(C)S1 (configuration not stated),89.8,0.9,0.9,19.7,86.7
CC(=O)N1CC(=O)N=C1SCC(=O)Nc1nc(C)c(-c2ccccc2)s1,.,1,1.1,95.7*,.
COc1ccc(-n2c(=S)[nH]c3cc(C(=O)NC4CCCCC4)ccc3c2=O)c(OC)c1,.,1,1,-5.5,.
CN1CCN(c2ccccc2NC(=O)c2ccc(N3CCCCC3)c([N+](=O)[O-])c2)CC1,.,1.1,1.1,17.1,.
CCOC(=O)CSc1nnc(CNC(=O)c2ccc(OC)cc2OC)n1-c1ccc(OC)cc1,88.5,1.1,1,-0.4,101.2
O=C(NC(Cc1c[nH]c2ccccc12)C(=O)Nc1ccc(F)c([N+](=O)[O-])c1)c1cccs1 (configuration not stated),51.5,0.8,0.9,64.8*,41.2
Cc1cc(C)n(/N=C/c2cc([N+](=O)[O-])ccc2O)c(=O)c1,.,0.9,0.9,-3.9,.
CCCN(CC1CC1)C(=O)COC(=O)c1[nH]c(C)c(C(=O)OCC)c1C,91.8,1,1.1,80.2*,89.5
COc1ccc(S(=O)(=O)Nc2nc3n(n2)C(c2ccc(Cl)cc2)CC(=O)N3)cc1 (configuration not stated),95.2,1,1,-8.1,98.3
Cc1ccc(C(O)(C(=O)NNS(=O)(=O)c2ccc(C)cc2)c2ccc(C)cc2)cc1,97.0,0.9,0.9,29.2,89.3
Cc1cccc(C)c1NC(=O)C/C(N)=N/O,100.3,0.9,1,-5.5,92.8
COc1cc(S(=O)(=O)Nc2cccc(C)c2)ccc1NC(=O)c1ccncc1,74.2,0.9,1,14.6,82.3
COc1ccc(C(=O)Nc2nc(-c3ccc([N+](=O)[O-])cc3)c(-c3ccccc3)s2)cc1,.,.,.,68.3*,.
O=C1NC(c2ccccn2)Nc2sc3c(c21)CCC3 (configuration not stated),3.8*,0.9,0.8,0.2,1.8*
Cc1ccc(OCC(=O)N2CCN(c3nnc(-c4ccccc4)c4ccccc34)CC2)cc1,43.5,1,0.9,89.1*,43.5
CC(C)(C)c1ccc(-c2nc(NCc3cccnc3)c3ccccc3n2)cc1,69.4,0.9,1,79.8*,75.5
N#CC1=C(N)C2=CCCC[C@H]2[C@H](c2ccc(Br)cc2)C1(C#N)C#N,51.9,0.8,0.6,77.7*,50.1
c1ccc(N2CCN(Cc3ccnc4ccccc34)CC2)cc1,19.2,1.5,2*,8.3,22.3
Cn1ccnc1SCC(=O)Nc1cc(S(=O)(=O)N2CCOCC2)ccc1Cl,101.1,1.1,1.1,61.7*,99.2
COc1cccc(CNC(=O)Cc2nc3nc(C)cc(C)n3n2)c1,92.8,1,1.1,7.2,87.9
CC(NC(=O)COC(=O)Cc1ccccc1[N+](=O)[O-])c1ccccc1 (configuration not stated),98.4,1,0.5,60.2*,101.8
CCN(c1ccccc1)S(=O)(=O)c1ccc(C(=O)Nc2nnc(-c3ccco3)o2)cc1,.,1.2,1.3,98.9*,.
SMILES,bCat KO growth,PMI act,PMI act satM6P,L major viab,HCT116 PTEN-null
COc1ccc(C(=O)NC(CC(=O)O)c2cc([N+](=O)[O-])ccc2Cl)c(SC)c1 (configuration not stated),.,1.2,1.1,-8.0,.
COc1cc(C)c(NC(=S)Nc2ccc(C)c(Cl)c2)cc1OC,91.4,0.8,0.8,15.2,99.0
Cc1ccc(NC(=S)N2CCCC(c3nc4ccccc4[nH]3)C2)cc1 (configuration not stated),.,1,1.2,88.7*,.
CCc1ccc(Nc2nnc(SCC(=O)NCCN3C(=O)CSC3=O)s2)cc1,76.7,1.1,1,23.7,109.2
O=C1N=C(N2CCN(c3ccccc3)CC2)S/C1=C\c1cn[nH]c1-c1ccccc1,90.8,1,1,51.8*,80.2
O=C(CN1CCOc2ccccc21)NC1CCCCCCC1,.,.,.,11.8,.
CN1CCN(C(=O)CCN2C(=O)S/C(=C/c3ccc(Cl)cc3)C2=O)CC1,.,1.1,1.1,32.3,.
Cc1c(C(=O)Nc2ccc3c(c2)OCCO3)sc2nc(-c3ccccc3)cn12,14.0,1,1,56.0*,21.2
CCc1ccc(Nc2nnc(SCC(=O)Nc3cccnc3Cl)s2)cc1,80.8,0.9,0.8,90.1*,79.0
Nc1ccc(N2CCCCC2)cc1N1CCCCC1,3.2*,0.4,0.5,100.2*,2.5*
CS(=O)(=O)c1ccc(C(=O)NCCN2C(=O)S/C(=C\c3cccnc3)C2=O)cc1[N+](=O)[O-],.,1.3,1.2,74.4*,.
CC(C)C(=O)NC(c1ccccc1)c1cc([N+](=O)[O-])c2cccnc2c1O (configuration not stated),4.1*,0.8,0.4,-4.5,7.0
CCN(CC)CCSc1nc2ccccc2c(=S)n1-c1ccccc1,.,1.1,1.1,81.7*,.
COc1ccc2cc(C3CC(c4cccs4)=NN3S(C)(=O)=O)c(Cl)nc2c1 (configuration not stated),79.5,0.9,0.9,23.5,87.1
O=C(CCN1C(=O)/C(=C\c2cccs2)SC1=S)NC1=NCCS1,87.4,1,1,-3.6,93.8
CCOc1cc(CNc2ccc3c(c2)CCC3)ccc1OC,90.1,1.1,1.4,11.0,88.8
CN(CC(=O)NC1CCCCCCC1)S(=O)(=O)c1cnc[nH]1,.,1,1.1,-0.7,.
Cc1cc(C)c(NC(=O)CN)c(C)c1,.,1,1,-0.6,.
COc1cccc(N2CCN(C3CCCC(C)C3)CC2)c1 (configuration not stated),71.4,1,1.1,69.2*,72.0
COCCn1nnnc1C(C(C)C)N1CCCC(C)C1 (configuration not stated),.,0.9,1,-5.7,.
CCN1CCN(C(=S)c2ccc(-c3ccccc3)cc2)CC1,.,1.1,1,80.0*,.
O=C(c1ccccc1)N1CCN(c2ncnc3sc4c(c23)CCC4)CC1,53.2,0.8,0.9,62.7*,62.5
Cc1nc(N2CCN(S(=O)(=O)c3ccc(F)cc3)CC2)c2c(-c3cccs3)csc2n1,.,0.8,0.6,49.5,.
CC(C)(C)C(=O)CNCC(=O)C(C)(C)C,.,1.8,2.1*,0.7,.
COc1ccc(NC(=O)Cc2ccc(C)cc2)c([N+](=O)[O-])c1,104.3,0.9,0.8,90.7*,100.5
COc1ccc(CNCc2ccco2)cc1OCc1ccccc1,93.6,0.8,0.9,99.8*,99.9
CCSc1nc2ccccc2c(=O)n1-c1c(C)n(C)n(-c2ccccc2)c1=O,.,0.9,0.9,-6.3,.
CC(C)(C)C(=O)NCCN1C(=O)S/C(=C\c2ccc([N+](=O)[O-])cc2)C1=O,63.9,1.1,1,56.8*,70.6
